Screening data from PubChem BioAssay.
HCV core dimer = inhibitors of HCV core protein dimerization, primary screen, biochemical, TR-FRET, high-throughput | AID 1899, 2009 | TR-FRET GST/Flag-core106 dimerization, 1536-well | inhibition, % at 5 µM | 300,000 tested, 0.33% active;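 active = inhibition above the mean of all tested compounds plus 3 SD, set per screening campaign, cut at about 45% in these data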
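System – GST-tagged and Flag-tagged HCV core protein residues 1-106 · Repeats – one well for each compound · Technique – TR-FRET 671 and 617 nm emission · Doses – one concentration, 5 µM, in 0.5% DMSO · Times – 4 h, 22.5 °C incubation · Also added – Eu donor and XL665 acceptor anti-tag antibodies · Measure – percent inhibition of core106 dimerization signal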
Lipid droplet = inhibitors of hepatocyte lipid droplet formation, primary screen, imaging, high-throughput imaging, BODIPY stain. AID 1656, 2009. inhibition, % at 6.5 µM. AML12 mouse hepatocytes, oleate lipid droplets. 240,000 tested, 0.4% active;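 active = lipid droplet intensity inhibited by at least 50%, with more than 500 cells counted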
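Technique: fluorescence imaging, 20x objective, two fields per well / Assay system: AML12 hepatocytes (mouse) / Measure: % inhibition of lipid droplet signal / Doses: 6.5 µM single-point dosing / Incubation: overnight exposure / Reagent: 100 µM oleic acid challenge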
NS3 helicase inh = inhibitors of HCV NS3 helicase, primary screen, biochemical, Cy5 molecular beacon fluorescence; inhibition, % at 10.9 µM; 290,000 tested, 0.56% active; AID 1800, 2009; NS3 helicase DNA unwinding; Hepatitis C virus NS3 helicase;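 active = inhibition above the mean of all tested compounds plus 3 SD, set per campaign, cut at about 35% in these data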;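 note: 0% = DMSO wells and 100% = thioflavine S control wells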
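System: Hepatitis C virus NS3 helicase domain fragment enzyme | Reagent: Annealed dual-labelled DNA beacon duplex, ATP-started | Compound dosing: 10.9 µM single point, 0.8% DMSO | Incubation: 1 h reaction at 25 °C, ATP-initiated | Technique: Cy5 fluorescence | Evaluation: Percent inhibition from t60/t0 fluorescence ratio | Benchmarks: Low DMSO, high thioflavine S at 110 µM | Replication: Singlicate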
Tb MetRS inh = T. brucei MetRS inhibitors, primary screen, biochemical, luminescence; inhibition, % at 11.9 µM; 360,000 tested, 0.4% active; methionyl-tRNA synthetase (Trypanosoma brucei brucei); purified T. brucei MetRS, ATP depletion, Kinase-Glo luminescence; AID 624268, 2012;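 active = inhibition above a per-plate cutoff of the control wells' mean inhibition plus 3 SD, cut at about 5.5% in these data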;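 note: 0% = DMSO wells median and 100% = median of wells with control inhibitor compound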
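Dosing: 11.9 µM single point; system: parasite MetRS enzyme; technique: luminescence of leftover ATP; times: 15 min enzyme-compound preincubation, 2 h reaction, 10 min detection, 25 °C; replicates: each compound tested once; read-out basis: percent inhibition relative to median high and low control wells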
NS3 hel confirm = HCV NS3 helicase inhibitors, retest, confirmation, biochemical, Cy5 molecular beacon fluorescence, triplicate; NS3 helicase DNA unwinding; shares compounds with NS3 helicase inh; AID 1943, 2009; inhibition, % at 10.9 µM; 1,600 tested, 31% active;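 active = inhibition above the mean of all tested compounds plus 3 SD, cutoff set per campaign, cut at about 36% in these data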
DNA FID counter = compounds displacing fluorescent DNA intercalator, artefact control for HCV NS3 helicase inhibitor project, biochemical, FID fluorescence, triplicate. shares compounds with NS3 helicase inh. DNA fluorescent intercalator displacement. inhibition, % at 7.9 µM. 1,600 tested, 4% active; in the data active = inhibition above about 37%;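 note: 0% = vehicle and 100% = reference compound; higher means more displacement of ethidium bromide from the DNA hairpin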
DNA FID DR = compounds displacing fluorescent intercalator from DNA, dose response, counter-screen for HCV NS3 helicase inhibitor project, biochemical, fluorescence; shares compounds with NS3 helicase inh; fluorescent intercalator displacement from DNA; IC50, µM; 120 tested, under 10 active; call rule not given here
Starred values were filed as active, the others as inactive; . = no result shown. In the library only some 1.3% were active in any assay of this set; here they are far more common.

SMILES	HCV core dimer	Lipid droplet	NS3 helicase inh	Tb MetRS inh	NS3 hel confirm	DNA FID counter	others
COc1cc([N+](=O)[O-])c2ncsc2c1	6.3	-22.3	-7.7	-0.1	.	.
COc1ccc(N2CCN(C(=O)CNS(=O)(=O)c3ccc(C)cc3)CC2)cc1	-3.6	-1.0	-7.1	-0.4	.	.
CCC(C(=O)NC(C)(C)C)n1c(-c2cccc(NC(C)=O)c2)nc2ccccc21 (stereo not drawn)	.	.	.	-0.5	.	.
O=C1CCCC[C@@H](CO)[C@H](O)C[C@H](c2ccccc2)O1	.	.	.	0.0	.	.
COc1ccc([N+](=O)[O-])cc1NCc1cccc([N+](=O)[O-])c1	-1.9	30.5	41.4*	-0.3	-6.5	23.3
CN1CCN(C(c2ccc(Cl)cc2)c2cc(Cl)c3cccnc3c2O)CC1 (stereo not drawn)	7.4	0.2	46.2*	-0.3	17.1	57.9*
OC(c1cccc(F)c1)c1ncc(-c2ccc3ccccc3c2)[nH]1 (stereo not drawn)	.	.	.	1.4	.	.
COc1ccc2[nH]c3c(=O)n(CCCC(=O)NC4CCC(C)CC4)c(=S)[nH]c3c2c1 (stereo not drawn)	11.0	10.5	8.7	-0.3	.	.
Cc1cc(-c2nc3c4c5c(sc4[nH]c(=O)n3n2)CCC5)c(C)o1	55.4*	12.9	41.2*	-1.0	76.2*	8.0
COC(=O)c1c(-c2ccc(C)cc2)csc1NC(=O)C1CC=CCC1C(=O)O (stereo not drawn)	2.1	1.3	38.6*	-0.2	53.4*	-22.3
COCCN1C(=O)c2cc(C(=O)Nc3ccc(C)c(F)c3)ccc2C1Nc1ccc(C)c(F)c1 (stereo not drawn)	17.1	14.4	1.7	-0.7	.	.
O=C(O)c1cc2nc(-c3cccs3)cc(C(F)(F)F)n2n1	8.4	3.1	39.0*	-0.8	2.1	9.0
CCOC(=O)c1ccc2c(c1)C1C=CCC1C(C(=O)OCC)N2 (stereo not drawn)	54.6*	-6.1	50.7*	-0.2	14.2	7.2
CCC(=O)Nc1cccc(C2=NOC3(C2)C[C@@H](C(N)=O)N(C(=O)CC)C3)c1 (stereo partly drawn)	-16.3	7.6	.	-0.4	.	.
COc1ccc(CCNC(=O)CCNC(=O)c2ccccc2Cl)cc1	5.7	-6.9	1.6	-1.0	.	.
O=C(Nc1nc2c(F)cc(F)cc2s1)C1CC(=O)N(Cc2ccco2)C1 (stereo not drawn)	20.8	0.9	40.9*	-0.3	-8.2	-27.2
Cc1cc(C)nc(NS(=O)(=O)c2ccc(NC(=O)c3ccc(S(=O)(=O)N(C)C)cc3)cc2)n1	-7.1	-0.3	-5.8	-0.7	.	.
Cc1cc(=O)oc2ccc(OC(=O)CC(C)C)cc12	-1.7	2.0	4.2	-0.3	.	.
Cc1cccc(C)c1N1C(=O)c2ccccc2NC(=O)C1C(=O)NCCc1ccccc1 (stereo not drawn)	.	.	.	-0.8	.	.
O=C1/C(=C\c2cc(Br)cc(Br)c2O)SC(=S)N1Cc1ccccc1	6.1	-0.7	57.3*	-0.2	75.3*	29.2
CC(C)CCN1CCN=C1Nc1ccccc1	-7.9	4.1	49.6*	-0.1	-19.5	11.9
O=c1ccc2c(-c3ccccc3)c3ccc(O)cc3oc-2c1	65.6*	.	73.3*	-0.3	67.5*	-11.2	DNA FID DR=>79.4
S=c1[nH]nc(-c2ccco2)n1/N=C/c1cccc(Cl)c1Cl	3.6	-3.6	44.4*	-0.4	9.2	-3.2
O=C(NCC1CCCO1)C(=O)NCC(c1ccco1)N1CCN(c2ccccc2F)CC1 (stereo not drawn)	0.1	1.3	0.1	0.1	.	.
CCc1nc2c(sc3nc4c(cc32)COC(C)(C)C4)c(=O)n1Cc1ccco1	8.6	-25.1	39.5*	-1.2	-15.7	-13.8
SMILES	HCV core dimer	Lipid droplet	NS3 helicase inh	Tb MetRS inh	NS3 hel confirm	DNA FID counter	others
CCCCn1c(/C=C/c2ccco2)nc2ccccc21	44.0	-8.2	44.4*	0.0	-13.6	-8.8
Cc1ccc(NS(=O)(=O)c2c(C(=O)N3CCCCCC3)c(C)n(C)c2C)c(Cl)c1	-1.9	-17.2	-3.2	-0.1	.	.
CC(C)CN(C1CCS(=O)(=O)C1)S(=O)(=O)c1ccc(C(C)C)cc1 (stereo not drawn)	3.8	.	.	-0.4	.	.
O=C(N/N=C/C=C/c1ccco1)/C(=C/c1ccccc1)NC(=O)c1ccccc1	47.4*	-5.9	36.5*	0.7	53.9*	6.1
CC(=O)N(CCC(c1ccccc1)c1ccco1)Cc1cccs1 (stereo not drawn)	14.9	.	18.1	-0.2	.	.
COc1ccc2nc(C)cc(SCC(=O)N/N=C/c3ccc(O)cc3O)c2c1	2.7	22.6	-12.7	0.1	.	.
CCc1cc2cc(C)ccc2nc1SCC(=O)NC1CCCC1	0.7	12.4	55.3*	-0.1	0.5	-14.5
CCOC(=O)C1Nc2ccc(Br)cc2C2C=CCC12 (stereo not drawn)	50.2*	2.3	38.9*	-2.1	26.3	-4.1
Cc1ccc(-c2nn(Cc3ccccc3)cc2/C=C/C(=O)O)cc1	3.2	.	43.6*	-0.4	9.7	-8.8
O=C(Nc1nnc(-c2ccco2)s1)C1CCCCC1	2.2	.	-1.5	-1.3	.	.
FC(F)(F)c1cc(-c2cccs2)nc2cc(-c3ccccc3)nn12	-2.5	6.8	-0.2	0.4	.	.
COc1cc(-c2c(CCO)sc3ccccc23)cc(OC)c1OC	.	.	.	0.3	.	.
CCCc1nc(SCC(=O)O)c2sc(=S)n(-c3ccccc3)c2n1	6.4	-13.8	36.8*	-0.4	1.2	-21.3
CCN(CC(=O)Nc1c(F)cccc1F)C(=O)c1ccc(-n2cncn2)c([N+](=O)[O-])c1	-2.7	.	.	2.4	.	.
O=C1C(=Cc2ccco2)C(=O)c2ccccc21	-0.7	5.5	50.0*	0.2	-19.5	19.2
O=[N+]([O-])c1ccc(NC(=S)NCCc2ccccc2)cc1	1.2	9.5	-9.4	0.2	.	.
